Screening data as filed in PubChem BioAssay.
A selection: hits, their analogues and other compounds. The true share with any hit is near 3.8%.
KCNK9 inh: KCNK9 potassium channel inhibitors, primary screen, HEK293 cells, thallium flux. B-score at 10 µM. AID 488922, 2010. FluxOR thallium flux fluorescence; hits give low values. hit rate 1.2% among 310,000. Potassium channel subfamily K member 9 (Homo sapiens), Q9NPC2;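 active means ratio B-score over 3 SD below the library mean, with starting fluorescence within 5 SD of its mean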;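 further: negative B-score means less thallium flux so channel inhibition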
KCNK3 block: human KCNK3 channel inhibitors, primary screen, CHO cells, FluxOR thallium flux, B-score | hit rate 0.84% among 340,000 | Potassium channel subfamily K member 3 (Homo sapiens), O14649 | AID 602410, 2012 | B-score at 10 µM | FluxOR fluorescence; hits give low values;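 active means B-score under library mean minus 4 SD, starting fluorescence ratio at most library mean plus 5 SD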;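 further: more negative B-score means stronger inhibition of thallium flux through KCNK3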
Target sequence (O14649 whole entry, looked up): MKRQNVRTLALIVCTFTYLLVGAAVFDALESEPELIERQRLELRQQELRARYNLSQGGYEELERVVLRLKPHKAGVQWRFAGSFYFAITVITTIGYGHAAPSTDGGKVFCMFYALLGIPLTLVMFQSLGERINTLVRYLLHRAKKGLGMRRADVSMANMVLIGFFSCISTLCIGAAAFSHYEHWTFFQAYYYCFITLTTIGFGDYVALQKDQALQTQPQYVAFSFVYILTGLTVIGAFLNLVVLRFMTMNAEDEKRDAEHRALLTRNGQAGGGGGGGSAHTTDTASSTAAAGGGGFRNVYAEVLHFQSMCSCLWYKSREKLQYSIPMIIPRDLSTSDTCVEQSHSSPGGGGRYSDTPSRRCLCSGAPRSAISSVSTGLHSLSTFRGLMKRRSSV
hERG rescue: hERG rescue from dofetilide block, primary screen, cell-based, CHO-hERG, FluxOR thallium flux, dofetilide IC70; Voltage-gated inwardly rectifying potassium channel KCNH2 (Homo sapiens), Q12809; dofetilide IC70 present; activation (rescue from dofetilide block), less the hit threshold, % at 10 µM; hit rate 0.51% among 310,000; AID 1511, 2009;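 active means activation above the mean of controls blocked by dofetilide plus 5 SD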;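 further: thallium influx through hERG after potassium depolarization seen as dye fluorescence rise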
KCNQ1 inh: inhibitors of human KCNQ1 channel, primary screen, cell-based, thallium flux, high-throughput. Potassium voltage-gated channel subfamily KQT member 1 (Homo sapiens), P51787. CHO-K1 KCNQ1, FluxOR thallium flux fluorescence; hits give high values. B-score at 10 µM. hit rate 1.3% among 310,000;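 active means compounds whose thallium flux B-score, printed positive for inhibition, exceeds three library SD while starting fluorescence stays within three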;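 further: channel opened by potassium depolarization with thallium stimulus after 20 min compound exposure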
Kir21 inh: inhibitors of mouse Kir2.1 inward-rectifier potassium channel; HEK293-Kir2.1, FluxOR thallium flux fluorescence; hits give low values; B-score at 10 µM; Inward rectifier potassium channel 2 (Mus musculus), P35561; hit rate 0.85% among 310,000;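 active means fluorescence ratio B-score at or below minus 3 SD of library scores, with starting-brightness B-score within 2 SD, cut at about -4.2 in these data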;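 further: channel flux triggered by added potassium and thallium sulfate stimulus; B-score of peak minus minimum fluorescence over baseline after thallium stimulus; more negative B-score means stronger Kir2.1 block with less thallium influx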
KCNQ1 act: potentiators or activators of KCNQ1 channel, primary screen, cell-based, thallium flux, high-throughput; Potassium voltage-gated channel subfamily KQT member 1 (Homo sapiens), P51787; CHO-K1 KCNQ1, thallium flux FluxOR fluorescence; hits give high values; B-score at 10 µM; hit rate 0.35% among 310,000;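 active means fluorescence ratio B-score, a plate-corrected score, at least three library SD, with initial intensity B-score within 5 SD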
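System: CHO-K1 cells stably expressing KCNQ1 / Medium: assay buffer for compound exposure, DMSO matched across wells / Reagent: thallium- and potassium-containing depolarizing buffer / Compound: one concentration, matched DMSO / Incubation: 20 min compound pretreatment at room temperature / Measured by: kinetic FluxOR fluorescence, 10 s baseline plus 110 s post-stimulus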
KCNK9 inh conf: KCNK9 potassium channel inhibitors, confirmation, HEK293 cells, thallium flux, duplicate; shares compounds with KCNK9 inh; FluxOR thallium flux fluorescence; AID 492992, 2010; inhibition, % at 10 µM; hit rate 43% among 4,900;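 active means thallium signal inhibited by more than 5 SD of the compound-free buffer control wells, on both duplicate plates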;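 further: 0% = assay buffer control wells without compound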
Kir2-1 spec: mouse Kir2.1 channel inhibition, confirmation, selectivity assay for KCNK9 modulator project, cell-based, HEK293, thallium flux | shares compounds with KCNK9 inh | Kir2.1 cells, FluxOR thallium flux fluorescence | inhibition, % at 10 µM | hit rate 4% among 4,900;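 active means thallium signal drop more than 5 SD beyond the mean of the no-compound control wells, seen in both duplicate plates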;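 further: signal is fluorescence rise after thallium addition divided by baseline fluorescence; plate controls were assay buffer only for no effect and full block by chlorpromazine control for full effect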
KCNK9 uninduced: thallium flux in non-induced HEK293 cells, confirmation, counter-screen for KCNK9 inhibitor project, cell-based, second counter screen, non-induced KCNK9-HEK293. shares compounds with KCNK9 inh. FluxOR thallium flux. inhibition, % at 10 µM. hit rate 40% among 4,900;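 active means thallium signal drop beyond 5 SD of the untreated control mean, on both duplicate plates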;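 further: plate controls were buffer only IC0 wells for no effect and SID17386958 at its maximal inhibitory level for full effect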
* hit, by the source's call; i = inactive; nt = no result shown.

SMILES	KCNK9 inh	KCNK3 block	hERG rescue	KCNQ1 inh	Kir21 inh	KCNQ1 act	KCNK9 inh conf	Kir2-1 spec	KCNK9 uninduced
CCc1ccccc1NC(=O)/C(C#N)=C/c1ccc(Sc2ccccc2)o1	-14*	i	-7	i	0.59	i	53%*	i	51%*
COc1ccc(N2CCN(C(=O)CSc3ncnc4scc(-c5ccc(C)cc5)c34)CC2)cc1	i	i	-11	i	-0.27	i	i	i	i
O=C1CCCN1Cc1ccccc1	i	i	-2	i	0.12	i	nt	nt	nt
NC1(C(=O)O)CCCCC1c1ccccc1 (centres undefined)	nt	i	nt	nt	nt	nt	nt	nt	nt
CC(C)NC(=O)N1c2ccccc2Sc2ccccc21	i	i	-6	i	0.16	i	nt	nt	nt
Cc1ccc(OCc2cc(C(=O)N3CCC(c4ccccc4Cl)C3)no2)cc1C (centres undefined)	i	i	-5	i	0.31	i	i	i	i
CC1Cc2ccccc2N1C(=O)/C=C/c1cccc(F)c1 (centres undefined)	i	i	-19	i	1.3	i	i	i	i
CC[C@]12c3[nH]c4cc(CCC(=O)N(C)C)ccc4c3CCN1C(=O)[C@@H](CC(=O)NCCc1ccccn1)C[C@@H]2C(=O)N1CCN(C(=O)C2CC2)CC1	nt	i	nt	nt	nt	nt	nt	nt	nt
COc1cccc(CN2CCN(Cc3ccccc3C(F)(F)F)CC2)c1	i	i	-10	i	-0.34	i	i	i	i
COc1ccc(C(=O)Nc2ccc(N3CCN(Cc4ccccc4)CC3)cc2)cc1	i	i	-9	i	1.3	i	nt	nt	nt
O=C(CSc1nnc(-c2ccncc2)o1)Nc1ccc(F)c(F)c1	nt	i	nt	nt	nt	nt	nt	nt	nt
Cc1ccc(C)c(Oc2coc3cc(OCC(=O)Nc4ccccc4C(C)C)ccc3c2=O)c1	i	nt	-16	i	0.03	i	nt	nt	nt
COC(=O)CNC(=O)COC(=O)/C=C/c1ccc(F)cc1	i	i	-3	i	0.15	i	nt	nt	nt
CC(=O)Nc1ccc(NC(=O)CSc2nnnn2-c2ccc(F)cc2)cc1	i	i	-5	i	-2.1	i	nt	nt	nt
CN(C)CCCN(C(=O)c1ccc(C(=O)c2ccccc2)cc1)c1nc2c(F)cccc2s1	i	i	-16	i	-2.5	i	i	i	i
O=C(O)CSc1nc2ccccc2nc1Cc1ccccc1F	i	i	3	i	-6	i	nt	nt	nt
Cc1c(NC(=O)N(C)c2ccccc2)c(=O)n(-c2ccccc2)n1C	i	i	2	i	1.5	i	nt	nt	nt
O=c1[nH]nc(SCc2cc(Cl)ccc2Cl)c(=O)[nH]1	i	i	-8	i	0.19	i	nt	nt	nt
NC(=O)/C=C\c1cn(-c2ccccc2)nc1-c1ccc2c(c1)OCCO2	i	i	-8	i	0.8	i	nt	nt	nt
